# Results reported in ChEMBL document CHEMBL4689842, “EUbOPEN Chemogenomics Library wave 1” (2021).
# Test system: Fibroblast
# Experiment: Multiplex assay against human fibroblast
# Type: toxicity, cell-based
# Outline: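 Tubulin, mitochondrial-mass and membrane-permeability phenotypes are per cents of healthy-nucleus cells. Cells were gated by CellPathfinder machine learning into Hoechst high-intensity objects or normal cells, normal cells into healthy, pyknosed or fragmented nuclei, and pyknosed cells into mitotic or apoptotic. Before that, live cells stained at seeding with Hoechst33342, BioTracker Green Microtubule Cytoskeleton Dye, MitoTracker Red and Annexin V Alexa Fluor 680 were imaged on a CQ1 microscope at 37°C and 5% CO2 after compound addition.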
# [1] = 12 h, 1 µM, compound concentration 1 uM, replicate 1
# [2] = 12 h, 1 µM, compound concentration 1 uM, replicate 2
# [3] = 12 h, 10 µM, compound concentration 10 uM, replicate 1
# [4] = 12 h, 10 µM, compound concentration 10 uM, replicate 2
# [5] = 24 h, 1 µM, compound concentration 1 uM, replicate 1
# [6] = 24 h, 1 µM, compound concentration 1 uM, replicate 2
# [7] = 24 h, 10 µM, compound concentration 10 uM, replicate 1
# [8] = 24 h, 10 µM, compound concentration 10 uM, replicate 2
# [9] = 48 h, 1 µM, compound concentration 1 uM, replicate 1
# [10] = 48 h, 1 µM, compound concentration 1 uM, replicate 2
# [11] = 48 h, 10 µM, compound concentration 10 uM, replicate 1
# [12] = 48 h, 10 µM, compound concentration 10 uM, replicate 2
structure (smiles),measurement,setting,value
COc1cc(N2CCN(C)CC2)ccc1Nc1ncc2c(n1)N(C)c1ccccc1C(=O)N2C,Population Apoptotic (%),[1],58%
same,Population Fragmented Nuclei (%),[1],25%
same,Population Healthy Nuclei (%),[1],41%
same,Population Hoechst High Intensity Objects (%),[1],11%
same,Population Membrane Permeable-Phenotype (%),[1],14%
same,Population Mitochondria Different-Phenotype (%),[1],12%
same,Population Mitotic Cells (%),[1],41%
same,Population Normal (%),[1],88%
same,Population Pyknosed Nuclei (%),[1],32%
same,Population Tubulin-Different-Phenotype (%),[1],28%
same,Total Cell Count,[1],135
same,Population Apoptotic (%),[2],40%
same,Population Fragmented Nuclei (%),[2],5%
same,Population Healthy Nuclei (%),[2],82%
same,Population Hoechst High Intensity Objects (%),[2],4%
same,Population Membrane Permeable-Phenotype (%),[2],9%
same,Population Mitochondria Different-Phenotype (%),[2],21%
same,Population Mitotic Cells (%),[2],60%
same,Population Normal (%),[2],95%
same,Population Pyknosed Nuclei (%),[2],12%
same,Population Tubulin-Different-Phenotype (%),[2],15%
same,Total Cell Count,[2],104
same,Population Apoptotic (%),[3],65%
same,Population Fragmented Nuclei (%),[3],32%
same,Population Healthy Nuclei (%),[3],38%
same,Population Hoechst High Intensity Objects (%),[3],20%
same,Population Membrane Permeable-Phenotype (%),[3],17%
same,Population Mitochondria Different-Phenotype (%),[3],35%
same,Population Mitotic Cells (%),[3],34%
same,Population Normal (%),[3],79%
same,Population Pyknosed Nuclei (%),[3],28%
same,Population Tubulin-Different-Phenotype (%),[3],82%
same,Total Cell Count,[3],127
same,Population Apoptotic (%),[4],66%
same,Population Fragmented Nuclei (%),[4],15%
same,Population Healthy Nuclei (%),[4],61%
same,Population Hoechst High Intensity Objects (%),[4],5%
same,Population Membrane Permeable-Phenotype (%),[4],21%
same,Population Mitochondria Different-Phenotype (%),[4],96%
same,Population Mitotic Cells (%),[4],33%
same,Population Normal (%),[4],94%
same,Population Pyknosed Nuclei (%),[4],23%
same,Population Tubulin-Different-Phenotype (%),[4],100%
same,Total Cell Count,[4],42
same,Population Apoptotic (%),[5],60%
same,Population Fragmented Nuclei (%),[5],22%
same,Population Healthy Nuclei (%),[5],57%
same,Population Hoechst High Intensity Objects (%),[5],10%
same,Population Membrane Permeable-Phenotype (%),[5],17%
same,Population Mitochondria Different-Phenotype (%),[5],6%
same,Population Mitotic Cells (%),[5],39%
same,Population Normal (%),[5],89%
same,Population Pyknosed Nuclei (%),[5],19%
same,Population Tubulin-Different-Phenotype (%),[5],26%
same,Total Cell Count,[5],159
same,Population Apoptotic (%),[6],50%
same,Population Fragmented Nuclei (%),[6],9%
same,Population Healthy Nuclei (%),[6],75%
same,Population Hoechst High Intensity Objects (%),[6],6%
same,Population Membrane Permeable-Phenotype (%),[6],6%
same,Population Mitochondria Different-Phenotype (%),[6],12%
same,Population Mitotic Cells (%),[6],50%
same,Population Normal (%),[6],93%
same,Population Pyknosed Nuclei (%),[6],14%
same,Population Tubulin-Different-Phenotype (%),[6],6%
same,Total Cell Count,[6],101
same,Population Apoptotic (%),[7],60%
same,Population Fragmented Nuclei (%),[7],38%
same,Population Healthy Nuclei (%),[7],52%
same,Population Hoechst High Intensity Objects (%),[7],20%
same,Population Membrane Permeable-Phenotype (%),[7],5%
same,Population Mitochondria Different-Phenotype (%),[7],43%
same,Population Mitotic Cells (%),[7],40%
same,Population Normal (%),[7],79%
same,Population Pyknosed Nuclei (%),[7],9%
same,Population Tubulin-Different-Phenotype (%),[7],74%
same,Total Cell Count,[7],140
same,Population Apoptotic (%),[8],76%
same,Population Fragmented Nuclei (%),[8],11%
same,Population Healthy Nuclei (%),[8],63%
same,Population Hoechst High Intensity Objects (%),[8],8%
same,Population Membrane Permeable-Phenotype (%),[8],30%
same,Population Mitochondria Different-Phenotype (%),[8],93%
same,Population Mitotic Cells (%),[8],23%
same,Population Normal (%),[8],91%
same,Population Pyknosed Nuclei (%),[8],25%
same,Population Tubulin-Different-Phenotype (%),[8],66%
same,Total Cell Count,[8],44
same,Population Apoptotic (%),[9],54%
same,Population Fragmented Nuclei (%),[9],34%
same,Population Healthy Nuclei (%),[9],58%
same,Population Hoechst High Intensity Objects (%),[9],14%
same,Population Membrane Permeable-Phenotype (%),[9],19%
same,Population Mitochondria Different-Phenotype (%),[9],1%
same,Population Mitotic Cells (%),[9],45%
same,Population Normal (%),[9],85%
same,Population Pyknosed Nuclei (%),[9],7%
same,Population Tubulin-Different-Phenotype (%),[9],29%
same,Total Cell Count,[9],176
same,Population Apoptotic (%),[10],100%
same,Population Fragmented Nuclei (%),[10],25%
same,Population Healthy Nuclei (%),[10],72%
same,Population Hoechst High Intensity Objects (%),[10],7%
same,Population Membrane Permeable-Phenotype (%),[10],10%
same,Population Mitotic Cells (%),[10],0%
same,Population Normal (%),[10],92%
same,Population Pyknosed Nuclei (%),[10],1%
same,Population Tubulin-Different-Phenotype (%),[10],28%
same,Total Cell Count,[10],83
same,Population Apoptotic (%),[11],85%
same,Population Fragmented Nuclei (%),[11],49%
same,Population Healthy Nuclei (%),[11],45%
same,Population Hoechst High Intensity Objects (%),[11],28%
same,Population Membrane Permeable-Phenotype (%),[11],7%
same,Population Mitochondria Different-Phenotype (%),[11],12%
same,Population Mitotic Cells (%),[11],14%
same,Population Normal (%),[11],71%
same,Population Pyknosed Nuclei (%),[11],4%
same,Population Tubulin-Different-Phenotype (%),[11],44%
same,Total Cell Count,[11],201
same,Population Apoptotic (%),[12],100%
same,Population Fragmented Nuclei (%),[12],39%
same,Population Healthy Nuclei (%),[12],58%
same,Population Hoechst High Intensity Objects (%),[12],18%
same,Population Membrane Permeable-Phenotype (%),[12],5%
same,Population Mitochondria Different-Phenotype (%),[12],8%
same,Population Mitotic Cells (%),[12],0%
same,Population Normal (%),[12],81%
same,Population Pyknosed Nuclei (%),[12],2%
same,Population Tubulin-Different-Phenotype (%),[12],62%
same,Total Cell Count,[12],188
